An excerpt weighted towards active compounds, which were near 1.6% of everything screened.
Tb MetRS inh = T. brucei MetRS inhibitors, primary screen, biochemical, luminescence; methionyl-tRNA synthetase (Trypanosoma brucei brucei); purified T. brucei MetRS, ATP depletion, Kinase-Glo luminescence; inhibition, % at 11.9 µM; 360,000 tested, 0.4% active; AID 624268, 2012;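 active means inhibition above a per-plate cutoff of the control wells' mean inhibition plus 3 SD, cut at about 5.5% in these data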;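 further: 0% = DMSO wells median and 100% = median of wells with control inhibitor compound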
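assay system = parasite MetRS enzyme | timing = 15 min preincubation, 2 h reaction, all 25 °C | evaluation = percent inhibition relative to median high and low control wells | medium = HEPES buffer containing pyrophosphatase, BSA, spermine, DTT | compound = single dose, 11.9 µM final nominal, 0.9% final DMSO | detection = Kinase-Glo luminescence, ATP depletion format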
MT1-MMP act inh = blockers of MT1-MMP proenzyme processing, primary screen, HT1080 RFP-PRO-GFP cells, GFP/RFP fluorescence; 360,000 tested, 0.061% active; GFP/RFP ratio change, % at 20 µM; Matrix metalloproteinase-14 (Homo sapiens), P50281; AID 651647, 2012; GFP/RFP ratio fluorescence, overnight; percent of plate control window, DMSO zero;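 active means GFP/RFP ratio change of at least 30% with cell ATP level not reduced by more than half and red fluorescence within 50% of control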
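Assay system: HT1080 RFP-PRO-GFP cells. Benchmarks: DMSO vehicle wells and RFP-L50D-GFP reporter cell wells. Times: overnight cell settling, then overnight compound exposure, 37 °C, 5% CO2. Compound: 20 µM single dose, 1% DMSO. Read-out basis: GFP/RFP fluorescence ratio.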
Rin1 Abl inh = inhibitors of Rin1-Abl protein binding, primary screen, biochemical, TR-FRET; Tyrosine-protein kinase ABL1 (Homo sapiens) + Ras and Rab interactor 1 (Homo sapiens), …; inhibition, % at 7.35 µM; 360,000 tested, 0.4% active; in the data active means inhibition above about 5%, passing the limit was not always enough
SKN-1 inh = suppressors of acrylamide-induced Pgst-4::GFP reporter in worms, primary screen, SKN-1 inhibitor project, whole organism, uHTS, GFP/RFP fluorescence ratio, strain VP596. AID 624304, 2012. 360,000 tested, 0.49% active. C. elegans VP596 Pgst-4::GFP/RFP ratio, 24 h. inhibition, % at 21.8 µM;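 active means interference check ratio from 0.5 to 1.5 plus GFP to RFP signal ratio inhibition reaching or exceeding a fixed threshold, cut at about 30% in these data, passing the limit was not always enough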
Arr AP2 block = inhibitors of beta-arrestin/AP2 binding, primary screen, biochemical, GPCR trafficking, flow cytometry; beta-arrestin 1 C-terminal peptide binding to AP2 beta2-adaptin appendage (human); 340,000 tested, 0.31% active; AID 504490, 2011; inhibition, % at 10 µM; FITC-arrestin peptide / GST-AP2 beads; AP2 beta2 appendage carries R879A mutation;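 active means inhibition above a set limit, near 3 SD of compounds lacking own fluorescence, cut at about 54% in these data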;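 further: plate controls were DMSO wells for no effect and 5 µM unlabelled arrestin peptide for full effect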
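Material – GST-tagged AP2 beta2-adaptin appendage (R879A) on 4 µm glutathione beads · Probe or stimulus – fluorescein-tagged arrestin peptide at 50 nM final · Timing – 12 min plus 1 h, RT · Detection – bead flow cytometry, FITC channel · Read-out basis – inhibition as reduced fluorescein signal on beads, percent · Medium – PBS plus Tween 20 (0.05%) and BSA (0.1%)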
Arr-AP2 CP1 = inhibitors of arrestin peptide binding to AP2, confirmation, biochemical, cherry pick 1, flow cytometry beads. shares compounds with Arr AP2 block. GST-AP2 beads, FITC arrestin peptide binding; GST-fused beta2-adaptin appendage, R879A mutant. inhibition, % at 10 µM. 1,300 tested, 2% active;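 active means inhibition above a set limit, roughly 3 SD of non-fluorescent compound noise, cut at about 38% in these data; inactive means inhibition at or below that limit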;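 further: loss of bead fluorescence from 50 nM FITC arrestin peptide bound to appendage; 0% = negative control wells and 100% = excess unlabelled arrestin peptide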
GST GSH counter = GST-fluorescein capture on glutathione beads, confirmation, artefact control for arrestin-AP2 inhibitor project, biochemical, cherry pick 1, flow cytometry. GST-fluorescein binding to GSH beads, fluorescence, counter-screen. shares compounds with Arr AP2 block. inhibition, % at 10 µM. AID 588338, 2011. 1,300 tested, 2% active;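 active means inhibition above 50%, about 3 SD of the inhibition seen with non-fluorescent compounds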;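 further: fluorescein maleimide labelled GST captured on 4 micron glutathione beads; higher means more loss of bead fluorescence from quenching or blocked binding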
Active calls of the source: *; / = no result given.

SMILES	Tb MetRS inh	MT1-MMP act inh	Rin1 Abl inh	SKN-1 inh	Arr AP2 block	Arr-AP2 CP1	GST GSH counter
CCOC(=O)c1c(N/C=C(\C#N)c2nc(-c3ccc(OC(C)=O)cc3)cs2)sc2c1CCC2	-1	2	-2	-14	14	/	/
O=C(CNC(=O)c1ccccc1Br)NCC(c1ccco1)N1CCCCC1 (stereo not given)	0	0	2	-2	66*	3	-10
CCc1nc2ccc(C(=O)NCc3ccc4c(c3)OCO4)cn2c1N(C)Cc1ccc(OC)cc1	0	-2	5	14	/	/	/
CCCCSC(=S)N(C)C1CCS(=O)(=O)C1 (stereo not given)	0	2	0	15	98*	-10	2
ON=C1C2CC=C(c3ccccc3)C1CCC2 (stereo not given)	-1	-2	3	-1	-2	/	/
Cc1ccccc1S(=O)(=O)N(C)C[C@H]1OCc2cn(nn2)CCCC(=O)N([C@H](C)CO)C[C@@H]1C	-1	5	7	-1	/	/	/
CCNC(=O)C1(C)CCN(C(=O)c2ccc(OC)cc2OC)C1 (stereo not given)	0	2	-1	-1	/	/	/
CN1C(=O)/C(=C\c2ccccc2OCc2ccccc2)SC1=S	0	1	2	0	1	/	/
CN(C)c1oc(COc2ccc(F)cc2)nc1C#N	0	4	-2	7	55*	0	4
CCOc1ccc(C(=O)NC(=S)Nc2ncccc2C)cc1[N+](=O)[O-]	0	3	0	4	58*	-11	-10
O=C(O)c1ccc(N=Nc2c(O)[nH]c3ccc(Br)cc23)cc1	-1	2	0	3	2	/	/
COc1cc2ccccc2cc1C(=O)Nc1cc(C)ccn1	0	-2	-2	15	47	/	/
CC(C)Sc1ncc(S(=O)(=O)c2ccccc2)c(=O)[nH]1	-1	3	3	-4	57*	9	4
CN1CCN(C2CN(Cc3cn(Cc4ccccc4)nn3)S(=O)(=O)C2)CC1 (stereo not given)	-1	2	/	-7	/	/	/
COCCN(C(=O)COC(=O)/C(=C/c1ccccc1)NC(C)=O)c1c(N)n(Cc2ccccc2)c(=O)[nH]c1=O	0	-3	3	3	59*	10	-1
COc1ccc(-c2nnn(CC(=O)Nc3ccc4c(c3)OCCO4)n2)cc1OC	-1	4	2	-15	60*	11	3
CC(=O)c1cc2c(cc1C)CCCC2(C)C	0	-1	0	11	/	/	/
CC(C)(C)c1ccc(SC2=C[C@@]3(O)CC[C@@H](O)[C@@](Sc4ccc(C(C)(C)C)cc4)(C2=O)[C@H]3O)cc1	0	-5	/	-3	/	/	/
COc1ccccc1Nc1nc(-c2cccc([N+](=O)[O-])c2)cs1	0	1	2	10	0	/	/
COc1ccc(NCC(=O)N/N=C(\C)c2cc3ccccc3o2)cc1	0	0	0	3	-5	/	/
COc1cccc(CC(=O)Nc2cc(S(=O)(=O)N3CCCCC3)ccc2C)c1	0	6	-1	7	-16	/	/
O=C(C(=Cc1ccc(F)cc1)C(=O)c1ccccc1)c1ccccc1	-1	-2	4	6	/	/	/
Cc1ccc(C2Nc3cccc4cccc(c34)N2)s1	0	9	-1	-2	87*	9	10
Cc1noc(C)c1C(=O)OCC(=O)c1c(N)n(CC(C)C)c(=O)n(C)c1=O	0	0	6	-34	-4	1	-8
O=C(Cn1c(=O)[nH]c2ccccc2c1=O)Nc1ccc2c(c1)OCCO2	0	-4	-1	12	6	-2	-10
SMILES	Tb MetRS inh	MT1-MMP act inh	Rin1 Abl inh	SKN-1 inh	Arr AP2 block	Arr-AP2 CP1	GST GSH counter
Cc1ccc(SCC(=O)NC(=O)NC2CCCC2)c(C)c1	0	1	2	10	64*	-4	-6
O=C(Nc1cccnc1Cl)c1cc(-c2cccc(O)c2)on1	0	-2	4	15	16	/	/
O=c1cc(-c2ccccc2)[nH]n1-c1ccccc1	0	1	2	2	7	/	/
Cc1ccc(S(=O)(=O)Nc2cc(Cl)c(O)cc2C)cc1	-1	4	0	6	58*	4	-4
Cc1cc(OC(C)C(=O)NC2CC(C)(C)NC(C)(C)C2)c2c(C)c(C)c(=O)oc2c1 (stereo not given)	0	2	-6	-8	/	/	/
Cc1ccc(NC(=O)CCS(=O)(=O)c2ccccc2)cc1S(=O)(=O)N1CCCCCC1	0	2	-1	-3	58*	-10	0
COc1cc2c(cc1NC(=O)CSc1ccc(C)cc1)oc1ccccc12	0	8	3	3	6	-1	-6
CCOc1ccc(CNC(=O)c2ccco2)cc1	-1	-10	2	-2	5	/	/
Cc1cc(C)c(C(=O)N2CCCC(CNS(=O)(=O)c3cccs3)C2)o1 (stereo not given)	-1	-3	-3	7	-9	/	/
N#Cc1ccc(C(=O)NCC(c2ccco2)N2CCCC2)cc1 (stereo not given)	-1	5	-2	6	-2	/	/
COc1ccc(/C=C/C(=O)OCC(=O)NC2CCCC(C)C2C)c(OC)c1 (stereo not given)	0	-3	3	-14	64*	3	-6
COc1ccc(-n2nc(N)c(C(N)=O)n2)cc1	-1	4	3	-7	55*	8	3
C[C@@H]1CN([C@@H](C)CO)C(=O)CCCn2nncc2CO[C@@H]1CN(C)S(=O)(=O)c1ccc(Oc2ccccc2)cc1	-1	0	2	-4	/	/	/
CCOc1ccccc1CN1CCCC(C(=O)c2ccc(OC)c(OC)c2)C1 (stereo not given)	1	-4	-1	2	54*	-7	5

Screens from PubChem BioAssay.
